Assay results from ChEMBL document CHEMBL1154716, “Synthesis of some new S-triazine based chalcones and their derivatives as potent antimicrobial agents” (2010).
Values after ≈ are worked out from the molar mass of the structure shown. Active and inactive are the calls of the source. The calls are words filed in the database; no cut-off is given here.

Key:
Bacillus cereus [1] = assay: Antimicrobial activity against Bacillus cereus at 10 ug/disk after 24 hrs by disk diffusion assay; assay type: functional
Method in brief: (§1)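 Disc diffusion on 4 mm filter discs. Bacteria are grown overnight in LB at 28 C, then adjusted in saline to 1.0 × 10^5 cfu/ml. The suspension is mixed into top agar over peptone agar plates. Plates are incubated 24 h at 28 C, and growth-inhibition zone diameter is measured. Streptomycin and ampicillin controls are applied from a 1 mg/ml stock. Tests are done in duplicate.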

Micrococcus flavus [2] = assay: Antimicrobial activity against Micrococcus flavus at 10 ug/disk after 24 hrs by disk diffusion assay; assay type: functional; method in brief: as §1
Staphylococcus aureus [3] = assay: Antimicrobial activity against Staphylococcus aureus at 10 ug/disk after 24 hrs by disk diffusion assay; assay type: functional; method in brief: as §1
Escherichia coli [4] = assay: Antimicrobial activity against Escherichia coli at 10 ug/disk after 24 hrs by disk diffusion assay; assay type: functional; method in brief: as §1
Pseudomonas aeruginosa [5] = assay: Antimicrobial activity against Pseudomonas aeruginosa at 10 ug/disk after 24 hrs by disk diffusion assay; assay type: functional; method in brief: as §1
Enterobacter cloacae [6] = assay: Antimicrobial activity against Enterobacter cloacae at 10 ug/disk after 24 hrs by disk diffusion assay; assay type: functional; method in brief: as §1
Salmonella typhimurium [7] = assay: Antimicrobial activity against Salmonella Typhimurium at 10 ug/disk after 24 hrs by disk diffusion assay; assay type: functional, organism-based; settings: Salmonella enterica subsp. enterica serovar Typhimurium; method in brief: as §1
Listeria monocytogenes [8] = assay: Antimicrobial activity against Listeria monocytogenes at 10 ug/disk after 24 hrs by disk diffusion assay; assay type: functional; method in brief: as §1
Bacillus cereus [9] = assay: Antimicrobial activity against Bacillus cereus at 1 umol/disk after 24 hrs by disk diffusion assay; assay type: functional; method in brief: as §1
Micrococcus flavus [10] = assay: Antimicrobial activity against Micrococcus flavus at 1 umol/disk after 24 hrs by disk diffusion assay; assay type: functional; method in brief: as §1
Staphylococcus aureus [11] = assay: Antimicrobial activity against Staphylococcus aureus at 1 umol/disk after 24 hrs by disk diffusion assay; assay type: functional; method in brief: as §1
Escherichia coli [12] = assay: Antimicrobial activity against Escherichia coli at 1 umol/disk after 24 hrs by disk diffusion assay; assay type: functional; method in brief: as §1
Pseudomonas aeruginosa [13] = assay: Antimicrobial activity against Pseudomonas aeruginosa at 1 umol/disk after 24 hrs by disk diffusion assay; assay type: functional; method in brief: as §1
Enterobacter cloacae [14] = assay: Antimicrobial activity against Enterobacter cloacae at 1 umol/disk after 24 hrs by disk diffusion assay; assay type: functional; method in brief: as §1
Salmonella typhimurium [15] = assay: Antimicrobial activity against Salmonella Typhimurium at 1 umol/disk after 24 hrs by disk diffusion assay; assay type: functional, organism-based; settings: Salmonella enterica subsp. enterica serovar Typhimurium; method in brief: as §1
Listeria monocytogenes [16] = assay: Antimicrobial activity against Listeria monocytogenes at 1 umol/disk after 24 hrs by disk diffusion assay; assay type: functional; method in brief: as §1
Bacillus cereus [17] = assay: Antimicrobial activity against Bacillus cereus at 1 umol/spot after 18 hrs by TLC-bioautographic method; assay type: functional
Method in brief: (§2)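 TLC bioautography. Samples are spotted on silica gel TLC plates, then sprayed with bacteria (1.0 × 10^5 cfu/ml) in tryptic soy broth. Plates are incubated 18 h at 37 C and sprayed with 3% aqueous p-iodonitrotetrazolium violet. After a further 3 h, growth is stopped with 70% EtOH. White zones on a pink background are scored as inhibition-zone diameter with standard errors.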

Micrococcus flavus [18] = assay: Antimicrobial activity against Micrococcus flavus at 1 umol/spot after 18 hrs by TLC-bioautographic method; assay type: functional; method in brief: as §2
Staphylococcus aureus [19] = assay: Antimicrobial activity against Staphylococcus aureus at 1 umol/spot after 18 hrs by TLC-bioautographic method; assay type: functional; method in brief: as §2
Escherichia coli [20] = assay: Antimicrobial activity against Escherichia coli at 1 umol/spot after 18 hrs by TLC-bioautographic method; assay type: functional; method in brief: as §2
Pseudomonas aeruginosa [21] = assay: Antimicrobial activity against Pseudomonas aeruginosa at 1 umol/spot after 18 hrs by TLC-bioautographic method; assay type: functional; method in brief: as §2
Enterobacter cloacae [22] = assay: Antimicrobial activity against Enterobacter cloacae at 1 umol/spot after 18 hrs by TLC-bioautographic method; assay type: functional; method in brief: as §2
Salmonella typhimurium [23] = assay: Antimicrobial activity against Salmonella Typhimurium at 1 umol/spot after 18 hrs by TLC-bioautographic method; assay type: functional, Salmonella enterica subsp. enterica serovar Typhimurium; method in brief: as §2
Listeria monocytogenes [24] = assay: Antimicrobial activity against Listeria monocytogenes at 1 umol/spot after 18 hrs by TLC-bioautographic method; assay type: functional; method in brief: as §2
Bacillus cereus [25] = assay: Antimicrobial activity against Bacillus cereus after 24 hrs by microdilution technique; assay type: functional
Method in brief: (§3)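 Broth microdilution in LB medium. Inoculum is 1.0 × 10^4 cfu per well, from a saline-adjusted suspension of 1.0 × 10^5 cfu/ml. Compounds are dissolved in DMSO. Incubated 24 h at 28 C. MIC is the lowest concentration with no visible growth under a binocular microscope. MBC is read by subculture into fresh broth for 72 h, with no growth taken as 99.5% kill. OD is read at 655 nm.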

Micrococcus flavus [26] = assay: Antimicrobial activity against Micrococcus flavus after 24 hrs by microdilution technique; assay type: functional; method in brief: as §3
Staphylococcus aureus [27] = assay: Antimicrobial activity against Staphylococcus aureus after 24 hrs by microdilution technique; assay type: functional; method in brief: as §3
Escherichia coli [28] = assay: Antimicrobial activity against Escherichia coli after 24 hrs by microdilution technique; assay type: functional; method in brief: as §3
Pseudomonas aeruginosa [29] = assay: Antimicrobial activity against Pseudomonas aeruginosa after 24 hrs by microdilution technique; assay type: functional; method in brief: as §3
Enterobacter cloacae [30] = assay: Antimicrobial activity against Enterobacter cloacae after 24 hrs by microdilution technique; assay type: functional; method in brief: as §3
Salmonella typhimurium [31] = assay: Antimicrobial activity against Salmonella Typhimurium after 24 hrs by microdilution technique; assay type: functional, Salmonella enterica subsp. enterica serovar Typhimurium; method in brief: as §3
Listeria monocytogenes [32] = assay: Antimicrobial activity against Listeria monocytogenes after 24 hrs by microdilution technique; assay type: functional; method in brief: as §3

| Structure (SMILES) | inhibition zone (IZ) (Bacillus cereus [1]) | inhibition zone (IZ) (Staphylococcus aureus [3]) | inhibition zone (IZ) (Escherichia coli [4]) | inhibition zone (IZ) (Pseudomonas aeruginosa [5]) | inhibition zone (IZ) (Enterobacter cloacae [6]) | inhibition zone (IZ) (Salmonella typhimurium [7]) | inhibition zone (IZ) (Listeria monocytogenes [8]) | inhibition zone (IZ) (Bacillus cereus [9]) | inhibition zone (IZ) (Micrococcus flavus [10]) | inhibition zone (IZ) (Staphylococcus aureus [11]) | inhibition zone (IZ) (Escherichia coli [12]) | inhibition zone (IZ) (Pseudomonas aeruginosa [13]) | inhibition zone (IZ) (Enterobacter cloacae [14]) | inhibition zone (IZ) (Salmonella typhimurium [15]) | inhibition zone (IZ) (Listeria monocytogenes [16]) | inhibition zone (IZ) (Bacillus cereus [17]) | inhibition zone (IZ) (Micrococcus flavus [18]) | inhibition zone (IZ) (Staphylococcus aureus [19]) | inhibition zone (IZ) (Escherichia coli [20]) | inhibition zone (IZ) (Pseudomonas aeruginosa [21]) | other results |
| --- | --- | --- | --- | --- | --- | --- | --- | --- | --- | --- | --- | --- | --- | --- | --- | --- | --- | --- | --- | --- | --- |
| O=C(/C=C/c1ccc(Cl)cc1)c1ccc(Nc2nc(Nc3ccccc3)nc(Nc3ccccc3)n2)cc1 | inactive | inactive | inactive | inactive | inactive | inactive | inactive | inactive | inactive | inactive | inactive | inactive | inactive | inactive | inactive | inactive | 0.07 millimeter | inactive | inactive | inactive | inhibition zone (IZ) (Micrococcus flavus [2]): inactive; inhibition zone (IZ) (Enterobacter cloacae [22]): 0.08 millimeter; inhibition zone (IZ) (Salmonella typhimurium [23]): 0.09 millimeter; inhibition zone (IZ) (Listeria monocytogenes [24]): 0.07 millimeter; MBC (Bacillus cereus [25]): 386 µM (≈ 200 µg/mL); MIC (Bacillus cereus [25]): 193 µM (≈ 100 µg/mL); MBC (Micrococcus flavus [26]): 386 µM (≈ 200 µg/mL); MIC (Micrococcus flavus [26]): 193 µM (≈ 100 µg/mL); MBC (Staphylococcus aureus [27]): 772 µM (≈ 401 µg/mL); MIC (Staphylococcus aureus [27]): 386 µM (≈ 200 µg/mL); MBC (Escherichia coli [28]): 772 µM (≈ 401 µg/mL); MIC (Escherichia coli [28]): 772 µM (≈ 401 µg/mL); MBC (Pseudomonas aeruginosa [29]): 772 µM (≈ 401 µg/mL); MIC (Pseudomonas aeruginosa [29]): 386 µM (≈ 200 µg/mL); MBC (Enterobacter cloacae [30]): 386 µM (≈ 200 µg/mL); MIC (Enterobacter cloacae [30]): 193 µM (≈ 100 µg/mL); MBC (Salmonella typhimurium [31]; Salmonella enterica): 772 µM (≈ 401 µg/mL); MIC (Salmonella typhimurium [31]; Salmonella enterica): 386 µM (≈ 200 µg/mL); MBC (Listeria monocytogenes [32]): 772 µM (≈ 401 µg/mL); MIC (Listeria monocytogenes [32]): 386 µM (≈ 200 µg/mL) |
| CC(=O)N1N=C(c2ccc(Nc3nc(Nc4ccccc4)nc(Nc4ccccc4)n3)cc2)CC1c1ccco1 (stereo not given) | inactive | inactive | inactive | inactive | inactive | inactive | inactive | inactive | 0.05 millimeter | inactive | inactive | inactive | inactive | inactive | inactive | inactive | inactive | 0.07 millimeter | inactive | inactive | zone of inhibition at 10 µg/disc (Micrococcus flavus [2]; read-out: IZ): 10 mm; inhibition zone (IZ) (Enterobacter cloacae [22]): 0.09 millimeter; inhibition zone (IZ) (Salmonella typhimurium [23]): 0.09 millimeter; inhibition zone (IZ) (Listeria monocytogenes [24]): 0.08 millimeter; MBC (Bacillus cereus [25]): 756 µM (≈ 401 µg/mL); MIC (Bacillus cereus [25]): 378 µM (≈ 201 µg/mL); MBC (Micrococcus flavus [26]): 756 µM (≈ 401 µg/mL); MIC (Micrococcus flavus [26]): 378 µM (≈ 201 µg/mL); MBC (Staphylococcus aureus [27]): 756 µM (≈ 401 µg/mL); MIC (Staphylococcus aureus [27]): 756 µM (≈ 401 µg/mL); MBC (Escherichia coli [28]): 756 µM (≈ 401 µg/mL); MIC (Escherichia coli [28]): 378 µM (≈ 201 µg/mL); MBC (Pseudomonas aeruginosa [29]): 756 µM (≈ 401 µg/mL); MIC (Pseudomonas aeruginosa [29]): 756 µM (≈ 401 µg/mL); MBC (Enterobacter cloacae [30]): inactive; MIC (Enterobacter cloacae [30]): 756 µM (≈ 401 µg/mL); MIC (Salmonella typhimurium [31]; Salmonella enterica): 756 µM (≈ 401 µg/mL); MBC (Salmonella typhimurium [31]; Salmonella enterica subsp. enterica serovar Typhimurium): inactive; MBC (Listeria monocytogenes [32]): inactive; MIC (Listeria monocytogenes [32]): 756 µM (≈ 401 µg/mL) |
